The source made the active and inactive calls. No cut-off for these calls is given here.
Columns and labels:
[1] = test system: HeLa; assay: Cytotoxicity against human HeLa cells assessed as decrease in cell survival up to 3 mM after 24 hrs by trypan blue exclusion assay in presence of N-acetylcysteine; assay type: functional, cell-based
Summary of the method: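 HeLa exposed 24 h to the indicated concentrations with or without 5 mM N-acetylcysteine. Survival by trypan blue exclusion relative to control; triplicate means ± S.E.M.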

[2] = test system: HeLa; assay: Cytotoxicity against human HeLa cells assessed as decrease in cell survival at 2 uM after 24 hrs by trypan blue exclusion assay relative to control; assay type: functional; conditions: read-out: Survival
Summary of the method: (§1)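 HeLa cells grown in EMEM with 10% FBS, 1% glutamine, 1% nonessential amino acids, 1 mM pyruvate and antibiotics at 37 °C in 5% CO2. Compound added from DMSO stock (DMSO 0.1% of volume; controls got DMSO only) and exposed 24 h. Viability read by trypan blue exclusion in triplicate samples, at least 10 fields counted. Survival given as % viable cells versus control.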

[3] = test system: HeLa; assay: Induction of autophagy in human HeLa cells assessed as conversion of LC3-1 protein to LC3-2 protein at 2 uM after 3 hrs by Western blot analysis in presence of bafilomycin A; assay type: functional, cell-based
[4] = test system: HeLa; assay: Cytotoxicity against human HeLa cells assessed as decrease in cell survival at 2 uM after 24 hrs at pH 6.4 by trypan blue exclusion assay; assay type: functional, cell-based
Summary of the method: (§2)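 HeLa given 2 µM for 24 h with uptake-modifying conditions: 0.5 mM spermine plus 1 mM aminoguanidine (inhibits serum amine oxidases); 0.1 mM DFMO with 48 h pretreatment; or medium adjusted to pH 6.4 with HCl instead of 7.2. Survival by trypan blue exclusion vs control; triplicate means ± S.E.M.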

[5] = test system: HeLa; assay: Induction of apoptosis in human HeLa cells assessed as nuclear fragmentation at 2 uM after 24 hrs by DAPI staining assay; assay type: functional, cell-based
Summary of the method: (§3)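 HeLa treated 24 h with 2 µM, then stained with DAPI and scored for chromatin condensation and nuclear fragmentation/condensation.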

[6] = test system: HeLa; assay: Cytotoxicity against human HeLa cells assessed as decrease in cell survival at 2 uM after 24 hrs by trypan blue exclusion assay in presence of spermine; assay type: functional, cell-based; summary of the method: as §2
[7] = test system: HeLa; assay: Cytotoxicity against human HeLa cells transfected with Atg5 siRNA assessed as decrease in cell survival at 2 uM after 24 hrs by trypan blue exclusion assay; assay type: functional, cell-based
Summary of the method: (§4)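 HeLa at 50% confluence transfected 24 h with 100 nM (final) Atg5 or control siRNA, then after a further 24 h incubated 24 h ± 2 µM compound. Cell death by trypan blue; acidic vesicle accumulation by acridine orange staining. Atg5 knockdown checked by blot. Triplicate means ± S.E.M.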

[8] = test system: HeLa; assay: Induction of autophagy in human HeLa cells transfected with Atg5 siRNA assessed as acidic vesicles accumulation at 2 uM after 24 hrs by acridine orange staining-based immunofluorescence microscopic analysis relative to cell transfected with control siRNA; assay type: functional; summary of the method: as §4
[9] = test system: HeLa; assay: Induction of intracellular peroxide formation in human HeLa cells at 2 uM after 3 hrs by DCFDA staining-based flow cytometric analysis; assay type: functional, cell-based
Summary of the method: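 HeLa treated 3 h with 2 µM, then loaded with 5 µM DCFDA for 30 min at 37 °C. DCF fluorescence measured by flow cytometry with logarithmic amplification; mean fluorescence channel vs DMSO control.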

[10] = test system: HeLa; assay: Induction of autophagy in human HeLa cells assessed as appearance of acidic vesicular organelles at 2 uM after 3 hrs by acridine orange staining-based immunofluorescence microscopic analysis; assay type: functional, cell-based
Summary of the method: (§5)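 HeLa treated 3 h with DMSO or 2 µM, with or without 2 h pretreatment with 5 mM NAC; stained with acridine orange and imaged by fluorescence microscopy for cells with orange–red acidic vesicular organelles. Two independent experiments.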

[11] = test system: HeLa; assay: Induction of autophagy in human HeLa cells assessed as conversion of LC3-1 protein to LC3-2 protein at 2 uM after 3 hrs by Western blot analysis; assay type: functional, cell-based
Summary of the method: (§6)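 HeLa treated 3 h with 2 µM in presence or absence of 5 mM NAC; 50 µg protein analysed by Western blot with monoclonal antibody recognising LC3-I (18 kDa) and LC3-II (16 kDa).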

[12] = test system: HeLa; assay: Induction of apoptosis in human HeLa cells assessed as chromatin condensation at 2 uM after 24 hrs by DAPI staining assay; assay type: functional, cell-based; summary of the method: as §3
[13] = test system: U2OS; assay: Cytotoxicity against human U2OS cells assessed as cell survival after 24 hrs by trypan blue exclusion assay; assay type: functional, cell-based
Summary of the method: (§7)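 Cells exposed 24 h to increasing concentrations (DMSO vehicle, 0.1% of medium; controls got DMSO) at 37 °C, 5% CO2. Viability by trypan blue exclusion, triplicate samples, at least 10 fields counted each; survival as % of viable cells vs control. IC50 read from dose–response curve as concentration giving 50% survival.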

[14] = test system: HeLa; assay: Cytotoxicity against human HeLa cells assessed as decrease in cell survival at 2 uM after 24 hrs by trypan blue exclusion assay in presence of DFMO; assay type: functional, cell-based; summary of the method: as §2
[15] = test system: HL-60; assay: Cytotoxicity against human HL60 cells assessed as cell survival after 24 hrs by trypan blue exclusion assay; assay type: functional, cell-based; conditions: HL-60, 24 h; summary of the method: as §7
[16] = Cytotoxicity against human SH-SY5Y cells assessed as cell survival after 24 hrs by trypan blue exclusion assay; assay type: functional, cell-based; summary of the method: as §7
[17] = Cytotoxicity against human SH-SY5Y cells assessed as cell survival after 48 hrs by trypan blue exclusion assay; assay type: functional, cell-based
Summary of the method: (§8)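 Cells exposed 48 h to increasing concentrations in DMSO (0.1% of medium) at 37 °C, 5% CO2. Trypan blue exclusion counts, at least 10 fields per sample, survival as % of viable control cells. IC50 interpolated from dose–response curve; means ± S.E.M. of three to four replicates.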

[18] = test system: HeLa; assay: Induction of autophagy in human HeLa cells assessed as appearance of acidic vesicular organelles at 2 uM after 3 hrs by acridine orange staining-based immunofluorescence microscopic analysis in presence of N-acetylcysteine; assay type: functional, cell-based; summary of the method: as §5
[19] = test system: LoVo; assay: Cytotoxicity against human LoVo cells assessed as cell survival after 24 hrs by trypan blue exclusion assay; assay type: functional, cell-based; summary of the method: as §7
[20] = test system: SAOS-2; assay: Cytotoxicity against human p53-deficient Saos2 cells assessed as cell survival after 48 hrs by trypan blue exclusion assay; assay type: functional, cell-based; conditions: SAOS-2, 48 h; summary of the method: as §8
[21] = test system: HeLa; assay: Cytotoxicity against human HeLa cells assessed as cell survival after 48 hrs by trypan blue exclusion assay; assay type: functional, cell-based; summary of the method: as §8
[22] = test system: HeLa; assay: Induction of autophagy in human HeLa cells assessed as conversion of LC3-1 protein to LC3-2 protein at 2 uM after 3 hrs by Western blot analysis in presence of N-acetylcysteine; assay type: functional, cell-based; summary of the method: as §6
[23] = test system: HT-29; assay: Cytotoxicity against human HT-29 cells assessed as cell survival after 48 hrs by trypan blue exclusion assay; assay type: functional, cell-based; conditions: HT-29, 48 h; summary of the method: as §8
[24] = test system: HT-29; assay: Cytotoxicity against human HT-29 cells assessed as cell survival after 24 hrs by trypan blue exclusion assay; assay type: functional, cell-based; conditions: HT-29, 24 h; summary of the method: as §7
[25] = test system: HeLa; assay: Induction of autophagy in human HeLa cells assessed as appearance of vacuoles in cytoplasm containing mitochondrion at 2 uM after 24 hrs by transmission electron microscopic analysis; assay type: functional, cell-based
Summary of the method: (§9)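 HeLa seeded on glass slides at 1.3 × 10^6 cells/well for 24 h, treated 24 h with 2 µM, fixed in 2.5% glutaraldehyde in 0.1 M phosphate buffer 2 h at 4 °C, post-fixed in 1% OsO4 1 h at 4 °C, examined by transmission electron microscopy for cytoplasmic vacuoles.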

[26] = test system: HeLa; assay: Induction of apoptosis in human HeLa cells assessed as nuclear condensation at 2 uM after 24 hrs by DAPI staining assay; assay type: functional, cell-based; summary of the method: as §3
[27] = test system: HeLa; assay: Induction of autophagy in human HeLa cells assessed as appearance of vacuoles in cytoplasm containing organic materials at 2 uM after 24 hrs by transmission electron microscopic analysis; assay type: functional, cell-based; summary of the method: as §9
[28] = test system: LoVo; assay: Cytotoxicity against human LoVo cells assessed as cell survival after 48 hrs by trypan blue exclusion assay; assay type: functional, cell-based; summary of the method: as §8
[29] = Cytotoxicity against human C-28/I2 cells assessed as cell survival after 24 hrs by trypan blue exclusion assay; assay type: cell-based; conditions: C28/I2, 24 h; summary of the method: as §7
[30] = test system: HeLa; assay: Induction of apoptosis in human HeLa cells assessed as increase in caspase 3/7 activity at 2 uM after 24 hrs by DEVD-based fluorometric analysis; assay type: functional, cell-based
Summary of the method: (§10)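 HeLa treated 24 h with 25 µM DENSPM (positive control) or the indicated concentrations of compound; DEVDase (caspase 3/7) activity measured. Means ± S.E.M. of three replicates vs control.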

[31] = test system: Thymocyte; assay: Cytotoxicity against rat thymocytes assessed as cell survival after 24 hrs by trypan blue exclusion assay; assay type: cell-based; summary of the method: as §7
[32] = test system: HeLa; assay: Cytotoxicity against human HeLa cells assessed as decrease in cell survival at 2 uM after 24 hrs by trypan blue exclusion assay in presence of necrostatin-1; assay type: functional, cell-based
Summary of the method: (§11)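 HeLa pretreated 2 h with Z-VADfmk (50 µM) or necrostatin-1 (20 µM), then exposed to compound for 24 h. Viability by trypan blue exclusion, survival as % of viable control cells; means ± S.E.M. of three determinations.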

[33] = test system: HL-60; assay: Cytotoxicity against human HL60 cells assessed as cell survival after 48 hrs by trypan blue exclusion assay; assay type: functional, cell-based; conditions: HL-60, 48 h; summary of the method: as §8
[34] = test system: U2OS; assay: Cytotoxicity against human U2OS cells assessed as cell survival after 48 hrs by trypan blue exclusion assay; assay type: functional, cell-based; summary of the method: as §8
[35] = test system: HeLa; assay: Cytotoxicity against human HeLa cells assessed as decrease in cell survival at 2 uM after 24 hrs by trypan blue exclusion assay in presence of Z-VADfmk; assay type: functional, cell-based; summary of the method: as §11
[36] = test system: HeLa; assay: Disruption of mitochondrial membrane potential in human HeLa cells at 2 uM after 4 hrs by DiOC6/propidium iodide staining-based flow cytometric analysis; assay type: functional
Summary of the method: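 After treatment, HeLa (1 × 10^6 cells/mL) stained with 4 nM DiOC6 for 40 min at 37 °C in the dark, counterstained with 5 µg/mL propidium iodide to exclude dead cells. Flow cytometry with logarithmic amplification, argon laser; mean green fluorescence channel recorded.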

[37] = test system: HeLa; assay: Cytotoxicity against human HeLa cells assessed as cell survival after 24 hrs by trypan blue exclusion assay; assay type: functional, cell-based; summary of the method: as §7
[38] = test system: SAOS-2; assay: Cytotoxicity against human p53-deficient Saos2 cells assessed as cell survival after 24 hrs by trypan blue exclusion assay; assay type: functional, cell-based; conditions: SAOS-2, 24 h; summary of the method: as §7
[39] = test system: HeLa; assay: Induction of autophagy in human HeLa cells assessed as conversion of LC3-1 protein to LC3-2 protein at 8 mM after 24 hrs by Western blot analysis; assay type: functional, cell-based
Summary of the method: (§12)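 HeLa incubated 24 h with DENSPM (25 µM) or spermidine (8 mM); LC3-I/LC3-II processing by Western blot of 50 µg protein with monoclonal anti-LC3 antibody.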

[40] = test system: HeLa; assay: Cytotoxicity against human HeLa cells assessed as decrease in cell survival at 25 uM after 24 hrs by trypan blue exclusion assay relative to control; assay type: functional; conditions: read-out: Survival; summary of the method: as §1
[41] = test system: HeLa; assay: Induction of apoptosis in human HeLa cells assessed as increase in caspase 3/7 activity at 25 uM after 24 hrs by DEVD-based fluorometric analysis; assay type: functional, cell-based; summary of the method: as §10
[42] = test system: HeLa; assay: Induction of autophagy in human HeLa cells assessed as conversion of LC3-1 protein to LC3-2 protein at 25 uM after 24 hrs by Western blot analysis; assay type: functional, cell-based; summary of the method: as §12

c1ccc(C(CNCCCCCCNCCCCCCCCCCCCNCCCCCCNCC(c2ccccc2)c2ccccc2)c2ccccc2)cc1
Activity [1]: inactive
viability at 2 µM [2]: 50%
Activity [3]: Active
Activity [4]: inactive
Activity [5]: inactive
Activity [6]: Active
Activity [7]: Active
Activity [8]: inactive
Activity [9]: Active
Activity [10]: Active
Activity [11]: Active
Activity [12]: inactive
IC50 [13]: 1100 nM
Activity [14]: Active
IC50 [15]: 1900 nM
IC50 [16]: 2800 nM
IC50 [17]: 900 nM
Activity [18]: inactive
IC50 [19]: 2000 nM
IC50 [20]: 300 nM
IC50 [21]: 600 nM
Activity [22]: inactive
IC50 [23]: 1100 nM
IC50 [24]: 2400 nM
Activity [25]: Active
Activity [26]: inactive
Activity [27]: Active
IC50 [28]: 800 nM
IC50 [29]: 4300 nM
Activity [30]: inactive
IC50 [31]: 6800 nM
Activity [32]: Active
IC50 [33]: 700 nM
IC50 [34]: 400 nM
Activity [35]: Active
Activity [36]: >50%
IC50 [37]: 1600 nM
IC50 [38]: 900 nM

NCCCCNCCCN
Activity [39]: Active

CCNCCCNCCCNCCCNCC [BIS(ETHYL)NORSPERMINE]
viability at 25 µM [40]: 50%
Activity [41]: Active
Activity [42]: inactive

Reference: ChEMBL document CHEMBL2424600, “Synthetic polyamines activating autophagy: effects on cancer cell death” (Eur J Med Chem, 2013)
